{"source": "ChEMBL document CHEMBL4229344", "about": "(Eur J Med Chem, 2018)", "key": {"[1]": {"biological_target": "Mitogen-activated protein kinase kinase kinase 9 (Homo sapiens) (UniProt P80192)", "assay": "Binding affinity to wild-type human partial length MLK1 (V88 to W426 residues) expressed in bacterial expression system assessed as residual binding level at 1 uM by Kinomescan method relative to control"}, "[2]": {"biological_target": "Tyrosine-protein kinase Lck (Homo sapiens) (UniProt P06239)", "assay": "Binding affinity to wild-type human partial length LCK (R207 to P509 residues) expressed in bacterial expression system assessed as residual binding level at 1 uM by Kinomescan method relative to control"}, "[3]": {"biological_target": "Serine/threonine-protein kinase Nek4 (Homo sapiens) (UniProt P51957)", "sequence (P51957 whole entry, looked up, the tested form may be a part)": "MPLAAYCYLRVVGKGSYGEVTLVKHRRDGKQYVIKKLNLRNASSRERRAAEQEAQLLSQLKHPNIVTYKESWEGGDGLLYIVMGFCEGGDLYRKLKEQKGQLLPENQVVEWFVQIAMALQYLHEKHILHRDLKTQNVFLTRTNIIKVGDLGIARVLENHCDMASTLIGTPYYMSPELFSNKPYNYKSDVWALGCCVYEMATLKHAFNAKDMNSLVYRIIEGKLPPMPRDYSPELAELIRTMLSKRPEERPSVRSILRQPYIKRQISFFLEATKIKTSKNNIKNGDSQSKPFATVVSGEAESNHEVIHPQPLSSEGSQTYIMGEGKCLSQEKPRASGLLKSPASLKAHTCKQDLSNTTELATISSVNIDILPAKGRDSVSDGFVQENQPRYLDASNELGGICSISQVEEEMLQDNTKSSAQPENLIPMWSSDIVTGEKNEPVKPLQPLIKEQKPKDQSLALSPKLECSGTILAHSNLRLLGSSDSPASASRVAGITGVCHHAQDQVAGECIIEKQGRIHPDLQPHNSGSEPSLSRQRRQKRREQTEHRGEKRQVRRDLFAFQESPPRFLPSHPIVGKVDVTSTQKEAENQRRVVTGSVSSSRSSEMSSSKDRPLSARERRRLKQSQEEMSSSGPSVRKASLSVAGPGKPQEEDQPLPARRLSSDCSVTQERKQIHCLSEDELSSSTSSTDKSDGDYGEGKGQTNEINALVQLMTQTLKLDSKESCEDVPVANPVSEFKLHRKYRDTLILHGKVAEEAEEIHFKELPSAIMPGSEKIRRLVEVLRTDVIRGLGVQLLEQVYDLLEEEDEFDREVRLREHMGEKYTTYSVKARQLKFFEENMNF", "assay": "Binding affinity to wild-type human full length NEK4 (M1 to F841 residues) expressed in mammalian expression system assessed as residual binding level at 1 uM by Kinomescan method relative to control", "in_short": "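Single-concentration KINOMEscan (DiscoverX) binding screen at 1 μM against a panel of 468 purified kinases and mutants. The read-out is binding relative to control.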"}, "[4]": {"biological_target": "Ephrin type-A receptor 7 (Homo sapiens) (UniProt Q15375)", "assay": "Binding affinity to wild-type human partial length EPHA7 (Y608 to S912 residues) expressed in bacterial expression system assessed as residual binding level at 1 uM by Kinomescan method relative to control"}, "[5]": {"biological_target": "Ribosomal protein S6 kinase alpha-1 (Homo sapiens) (UniProt Q15418)", "assay": "Binding affinity to wild-type human partial length C-terminal RSK1 kinase domain 2 (P360 to L681 residues) expressed in bacterial expression system assessed as residual binding level at 1 uM by Kinomescan method relative to control"}, "[6]": {"biological_target": "Calcium/calmodulin-dependent protein kinase type 1B (Homo sapiens) (UniProt Q6P2M8)", "assay": "Binding affinity to wild-type human partial length CAMK1B (W9 to A311 residues) expressed in mammalian expression system assessed as residual binding level at 1 uM by Kinomescan method relative to control"}, "[7]": {"biological_target": "Ribosomal protein S6 kinase alpha-2 (Homo sapiens) (UniProt Q15349)", "assay": "Binding affinity to wild-type human partial length N-terminal RSK3 kinase domain 1 (M1 to Q385 residues) expressed in bacterial expression system assessed as residual binding level at 1 uM by Kinomescan method relative to control"}, "[8]": {"biological_target": "Mitogen-activated protein kinase kinase kinase kinase 1 (Homo sapiens) (UniProt Q92918)", "assay": "Binding affinity to wild-type human full length HPK1 (M1 to R799 residues) expressed in bacterial expression system assessed as residual binding level at 1 uM by Kinomescan method relative to control", "in_short": "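KINOMEscan competition binding against 468 purified kinases/mutants, test compound at 1 µM; residual binding relative to control.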"}, "[9]": {"biological_target": "Beta-adrenergic receptor kinase 1 (Homo sapiens) (UniProt P25098)", "sequence (P25098 whole entry, the tested form may be a part)": "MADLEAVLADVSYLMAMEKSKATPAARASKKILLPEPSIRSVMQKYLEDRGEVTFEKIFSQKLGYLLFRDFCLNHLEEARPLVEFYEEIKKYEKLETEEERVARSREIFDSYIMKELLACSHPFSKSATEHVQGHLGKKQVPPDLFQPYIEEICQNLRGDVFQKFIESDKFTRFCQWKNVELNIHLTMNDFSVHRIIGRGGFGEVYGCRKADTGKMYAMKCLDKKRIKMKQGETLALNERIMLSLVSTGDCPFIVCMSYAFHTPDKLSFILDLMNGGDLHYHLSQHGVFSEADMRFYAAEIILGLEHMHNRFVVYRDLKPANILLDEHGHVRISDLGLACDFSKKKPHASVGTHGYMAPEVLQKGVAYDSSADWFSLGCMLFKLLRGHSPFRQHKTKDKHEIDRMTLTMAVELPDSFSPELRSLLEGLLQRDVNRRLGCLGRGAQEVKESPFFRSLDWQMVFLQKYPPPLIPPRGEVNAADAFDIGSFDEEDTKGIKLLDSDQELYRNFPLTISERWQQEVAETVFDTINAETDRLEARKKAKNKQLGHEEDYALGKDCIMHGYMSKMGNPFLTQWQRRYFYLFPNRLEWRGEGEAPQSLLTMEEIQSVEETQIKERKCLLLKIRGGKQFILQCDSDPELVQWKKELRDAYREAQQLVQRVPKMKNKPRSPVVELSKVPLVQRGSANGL", "assay": "Binding affinity to wild-type human full length GRK2 (M1 to L689 residues) expressed in mammalian expression system assessed as residual binding level at 1 uM by Kinomescan method relative to control", "in_short": "(§1)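 Single-concentration (1 μM) competition-binding screen run by KINOMEscan against a panel of 468 purified kinases and mutants. The read-out is the relative binding activity of the test compound to each kinase.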"}, "[10]": {"biological_target": "Death-associated protein kinase 1 (Homo sapiens) (UniProt P53355)", "sequence (P53355 whole entry, looked up, the tested form may be a part)": "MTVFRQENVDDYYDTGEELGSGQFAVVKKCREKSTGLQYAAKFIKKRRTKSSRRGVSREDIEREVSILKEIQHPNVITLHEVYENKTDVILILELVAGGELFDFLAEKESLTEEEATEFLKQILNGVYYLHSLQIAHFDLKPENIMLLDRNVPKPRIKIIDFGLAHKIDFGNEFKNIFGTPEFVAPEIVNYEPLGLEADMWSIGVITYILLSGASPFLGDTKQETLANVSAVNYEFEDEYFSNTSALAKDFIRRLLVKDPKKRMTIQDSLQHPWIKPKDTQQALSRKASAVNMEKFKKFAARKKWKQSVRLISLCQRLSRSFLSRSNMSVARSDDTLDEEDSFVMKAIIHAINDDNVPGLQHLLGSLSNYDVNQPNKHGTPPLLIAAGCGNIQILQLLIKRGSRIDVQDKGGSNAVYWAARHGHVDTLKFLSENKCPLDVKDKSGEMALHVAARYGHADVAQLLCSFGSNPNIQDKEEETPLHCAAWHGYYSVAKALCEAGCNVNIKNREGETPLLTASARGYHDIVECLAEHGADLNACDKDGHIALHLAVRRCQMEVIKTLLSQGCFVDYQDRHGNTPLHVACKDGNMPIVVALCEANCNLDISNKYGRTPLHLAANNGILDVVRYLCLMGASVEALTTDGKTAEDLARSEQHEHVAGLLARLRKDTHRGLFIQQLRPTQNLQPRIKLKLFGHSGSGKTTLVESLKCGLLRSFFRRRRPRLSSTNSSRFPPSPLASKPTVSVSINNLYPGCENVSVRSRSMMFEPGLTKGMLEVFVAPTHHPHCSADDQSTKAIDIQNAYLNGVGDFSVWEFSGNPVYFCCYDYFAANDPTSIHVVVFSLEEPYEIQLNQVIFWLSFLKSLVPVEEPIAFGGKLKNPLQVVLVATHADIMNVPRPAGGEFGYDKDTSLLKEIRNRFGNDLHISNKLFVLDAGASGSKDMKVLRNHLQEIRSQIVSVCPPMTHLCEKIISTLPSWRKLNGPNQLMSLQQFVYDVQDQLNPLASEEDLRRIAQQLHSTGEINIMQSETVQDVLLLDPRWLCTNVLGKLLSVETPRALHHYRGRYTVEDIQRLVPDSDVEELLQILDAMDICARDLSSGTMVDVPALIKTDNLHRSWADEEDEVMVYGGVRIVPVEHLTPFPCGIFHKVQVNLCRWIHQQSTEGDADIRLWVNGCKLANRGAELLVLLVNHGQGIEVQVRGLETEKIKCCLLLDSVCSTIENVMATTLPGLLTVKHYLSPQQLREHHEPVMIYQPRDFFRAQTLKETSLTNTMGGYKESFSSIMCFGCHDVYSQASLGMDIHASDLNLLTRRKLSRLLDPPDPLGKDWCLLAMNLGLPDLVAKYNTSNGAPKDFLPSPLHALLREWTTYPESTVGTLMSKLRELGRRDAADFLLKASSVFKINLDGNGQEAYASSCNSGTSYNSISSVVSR", "assay": "Binding affinity to wild-type human partial length DAPK1 (M1 to F296 residues) expressed in bacterial expression system assessed as residual binding level at 1 uM by Kinomescan method relative to control"}, "[11]": {"biological_target": "Casein kinase I isoform epsilon (Homo sapiens) (UniProt P49674)", "assay": "Binding affinity to wild-type human full length CSNK1E (M1 to K416 residues) expressed in bacterial expression system assessed as residual binding level at 1 uM by Kinomescan method relative to control", "in_short": "as §1"}, "[12]": {"biological_target": "Serine/threonine-protein kinase pim-2 (Homo sapiens) (UniProt Q9P1W9)", "assay": "Binding affinity to wild-type human partial length PIM2 (M1 to E291 residues) expressed in bacterial expression system assessed as residual binding level at 1 uM by Kinomescan method relative to control"}, "[13]": {"biological_target": "Protein kinase C iota type (Homo sapiens) (UniProt P41743)", "assay": "Binding affinity to wild-type human partial length PRKCI (H215 to V587 residues) expressed in mammalian expression system assessed as residual binding level at 1 uM by Kinomescan method relative to control"}, "[14]": {"biological_target": "Serine/threonine-protein kinase ULK3 (Homo sapiens) (UniProt Q6PHR2)", "sequence (Q6PHR2 whole entry, the tested form may be a part)": "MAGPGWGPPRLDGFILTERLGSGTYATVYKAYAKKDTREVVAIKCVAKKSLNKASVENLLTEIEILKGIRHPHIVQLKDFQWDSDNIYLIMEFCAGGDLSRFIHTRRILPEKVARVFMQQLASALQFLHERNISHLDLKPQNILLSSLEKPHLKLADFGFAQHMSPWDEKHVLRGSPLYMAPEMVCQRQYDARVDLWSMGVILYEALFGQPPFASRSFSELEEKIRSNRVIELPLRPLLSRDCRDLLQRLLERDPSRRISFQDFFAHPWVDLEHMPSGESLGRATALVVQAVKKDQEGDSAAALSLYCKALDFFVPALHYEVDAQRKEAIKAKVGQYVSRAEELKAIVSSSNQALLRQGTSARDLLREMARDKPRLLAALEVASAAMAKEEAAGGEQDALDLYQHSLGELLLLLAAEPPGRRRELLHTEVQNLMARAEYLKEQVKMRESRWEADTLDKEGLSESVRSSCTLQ", "assay": "Binding affinity to wild-type human partial length ULK3 (M1 to Q290 residues) expressed in mammalian expression system assessed as residual binding level at 1 uM by Kinomescan method relative to control"}, "[15]": {"biological_target": "Ephrin type-A receptor 5 (Homo sapiens) (UniProt P54756)", "assay": "Binding affinity to wild-type human partial length EPHA5 (T627 to V930 residues) expressed in bacterial expression system assessed as residual binding level at 1 uM by Kinomescan method relative to control"}, "[16]": {"biological_target": "Rhodopsin kinase GRK7 (Homo sapiens) (UniProt Q8WTQ7)", "sequence (Q8WTQ7 whole entry, the tested form may be a part)": "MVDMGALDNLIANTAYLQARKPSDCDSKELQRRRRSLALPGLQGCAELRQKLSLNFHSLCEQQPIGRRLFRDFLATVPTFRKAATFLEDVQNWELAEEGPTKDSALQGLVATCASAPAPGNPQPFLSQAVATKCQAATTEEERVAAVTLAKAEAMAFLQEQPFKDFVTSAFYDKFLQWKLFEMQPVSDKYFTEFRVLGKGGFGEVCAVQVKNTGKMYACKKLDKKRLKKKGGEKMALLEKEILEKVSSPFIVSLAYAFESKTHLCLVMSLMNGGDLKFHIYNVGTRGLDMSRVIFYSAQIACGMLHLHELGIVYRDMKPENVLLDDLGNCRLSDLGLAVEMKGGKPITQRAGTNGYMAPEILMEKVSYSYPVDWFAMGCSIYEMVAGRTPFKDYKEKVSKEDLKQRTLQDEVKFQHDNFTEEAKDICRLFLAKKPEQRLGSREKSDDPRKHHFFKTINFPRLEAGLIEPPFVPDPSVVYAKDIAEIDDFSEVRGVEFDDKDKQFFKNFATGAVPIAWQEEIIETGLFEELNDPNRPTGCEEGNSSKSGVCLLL", "assay": "Binding affinity to wild-type human full length GRK7 (M1 to L553 residues) expressed in mammalian expression system assessed as residual binding level at 1 uM by Kinomescan method relative to control", "in_short": "as §1"}, "[17]": {"biological_target": "Mitotic checkpoint serine/threonine-protein kinase BUB1 (Homo sapiens) (UniProt O43683)", "sequence (O43683 whole entry, looked up, the tested form may be a part)": "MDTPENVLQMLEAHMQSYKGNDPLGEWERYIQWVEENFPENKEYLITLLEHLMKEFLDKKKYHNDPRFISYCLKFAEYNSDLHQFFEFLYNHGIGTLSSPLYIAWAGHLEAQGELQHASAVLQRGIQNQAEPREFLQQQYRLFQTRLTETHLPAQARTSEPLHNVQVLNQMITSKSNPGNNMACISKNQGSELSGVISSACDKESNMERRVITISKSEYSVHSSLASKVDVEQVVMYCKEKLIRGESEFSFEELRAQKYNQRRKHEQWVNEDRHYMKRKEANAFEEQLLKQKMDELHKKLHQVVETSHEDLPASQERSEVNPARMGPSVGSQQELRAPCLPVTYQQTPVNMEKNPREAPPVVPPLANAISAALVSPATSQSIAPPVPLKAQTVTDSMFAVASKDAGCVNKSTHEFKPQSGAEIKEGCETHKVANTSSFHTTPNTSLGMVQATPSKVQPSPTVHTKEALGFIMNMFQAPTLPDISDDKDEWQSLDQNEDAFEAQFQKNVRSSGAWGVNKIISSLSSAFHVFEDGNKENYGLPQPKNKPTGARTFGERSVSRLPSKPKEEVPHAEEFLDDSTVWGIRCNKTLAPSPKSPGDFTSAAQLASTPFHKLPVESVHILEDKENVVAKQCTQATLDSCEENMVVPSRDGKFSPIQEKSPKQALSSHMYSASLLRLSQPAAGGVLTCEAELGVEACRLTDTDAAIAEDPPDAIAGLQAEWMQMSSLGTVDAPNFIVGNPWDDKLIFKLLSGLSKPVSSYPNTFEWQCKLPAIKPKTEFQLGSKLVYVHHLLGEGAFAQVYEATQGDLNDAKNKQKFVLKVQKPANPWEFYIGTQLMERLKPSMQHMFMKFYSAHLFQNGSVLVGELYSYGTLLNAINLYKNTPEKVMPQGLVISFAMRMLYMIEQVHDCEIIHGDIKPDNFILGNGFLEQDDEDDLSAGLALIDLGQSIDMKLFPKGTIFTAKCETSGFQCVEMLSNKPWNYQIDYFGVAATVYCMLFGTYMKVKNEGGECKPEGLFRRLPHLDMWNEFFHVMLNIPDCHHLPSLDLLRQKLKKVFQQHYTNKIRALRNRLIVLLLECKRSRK", "assay": "Binding affinity to wild-type human partial length BUB1 (Q724 to K1085 residues) expressed in mammalian expression system assessed as residual binding level at 1 uM by Kinomescan method relative to control"}, "[18]": {"biological_target": "Angiopoietin-1 receptor (Homo sapiens) (UniProt Q02763)", "assay": "Binding affinity to wild-type human partial length TIE2 (N804 to T1112 residues) expressed in bacterial expression system assessed as residual binding level at 1 uM by Kinomescan method relative to control"}, "[19]": {"biological_target": "Cyclin-dependent kinase 11A (Homo sapiens) (UniProt Q9UQ88)", "assay": "Binding affinity to wild-type human partial length CDC2L2 (D391 to K730 residues) expressed in bacterial expression system assessed as residual binding level at 1 uM by Kinomescan method relative to control"}, "[20]": {"biological_target": "Serine/threonine-protein kinase PRP4 homolog (Homo sapiens) (UniProt Q13523)", "assay": "Binding affinity to wild-type human partial length PRP4 (D657 to I1007 residues) expressed in bacterial expression system assessed as residual binding level at 1 uM by Kinomescan method relative to control"}, "[21]": {"assay": "AUC (0 to infinity) in Sprague-Dawley rat at 1 mg/kg, iv", "type": "ADME, organism-based", "design": "dose 1 mg/kg, time infinity, route intravenous", "details": "in vivo", "in_short": "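Male Sprague-Dawley rats (6–8 weeks) fasted overnight, dosed IV or orally; compound dissolved in 5% DMSO/40% PEG400/55% saline (dosing solution 1 mg/mL). Blood (~0.2 mL) from jugular vein into heparin; IV sampling 1 min–8 h, oral 5 min–24 h. Plasma separated by centrifugation at 2–8 °C, stored at −80 °C until analysis.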"}, "[22]": {"biological_target": "Mitogen-activated protein kinase kinase kinase kinase 3 (Homo sapiens) (UniProt Q8IVH8)", "assay": "Binding affinity to wild-type human partial length MAP4K3 (M1 to D301 residues) expressed in bacterial expression system assessed as residual binding level at 1 uM by Kinomescan method relative to control"}}, "data": [{"smiles": "Cc1ccc(NC(=O)c2ccc(CN(CCN(C)C)C(=O)c3cccnc3)cc2)cc1Nc1nccc(-c2cccnc2)n1", "values": [{"measurement": "Activity", "setting": "[1]", "result": 88, "unit": "%"}, {"measurement": "Activity", "setting": "[2]", "result": 100, "unit": "%"}, {"measurement": "Activity", "setting": "[3]", "result": 100, "unit": "%"}, {"measurement": "Activity", "setting": "[4]", "result": 100, "unit": "%"}, {"measurement": "Activity", "setting": "[5]", "result": 100, "unit": "%"}, {"measurement": "Activity", "setting": "[6]", "result": 90, "unit": "%"}, {"measurement": "Activity", "setting": "[7]", "result": 94, "unit": "%"}, {"measurement": "Activity", "setting": "[8]", "result": 94, "unit": "%"}, {"measurement": "Activity", "setting": "[9]", "result": 100, "unit": "%"}, {"measurement": "Activity", "setting": "[10]", "result": 96, "unit": "%"}, {"measurement": "Activity", "setting": "[11]", "result": 97, "unit": "%"}, {"measurement": "Activity", "setting": "[12]", "result": 93, "unit": "%"}, {"measurement": "Activity", "setting": "[13]", "result": 100, "unit": "%"}, {"measurement": "Activity", "setting": "[14]", "result": 85, "unit": "%"}, {"measurement": "Activity", "setting": "[15]", "result": 86, "unit": "%"}, {"measurement": "Activity", "setting": "[16]", "result": 100, "unit": "%"}, {"measurement": "Activity", "setting": "[17]", "result": 100, "unit": "%"}, {"measurement": "Activity", "setting": "[18]", "result": 93, "unit": "%"}, {"measurement": "Activity", "setting": "[19]", "result": 96, "unit": "%"}, {"measurement": "Activity", "setting": "[20]", "result": 100, "unit": "%"}, {"measurement": "AUC(0-inf)", "setting": "[21]", "result": 541, "unit": "ng·h/mL"}, {"measurement": "Activity", "setting": "[22]", "result": 93, "unit": "%"}]}]}
